Results reported in ChEMBL document CHEMBL1124820, “Total synthesis of the four stereoisomers of dihexadecanoyl phosphatidylinositol and the substrate stereospecificity of human erythrocyte membrane phosphatidylinositol 4-kinase” (J Med Chem, 1990).

Key:
[1] = biological target: T1, Phosphatidylinositol 4-kinase, PI4K (Homo sapiens) (UniProt Q9BTU6+Q8TCG2+Q9UBF8+P42356); assay: Rate of phosphorylation was determined with that of mammalian PI using human erythrocyte PI 4-kinase at 200 uM substrate; type: functional
T1 sequence (P42356 whole entry, looked up): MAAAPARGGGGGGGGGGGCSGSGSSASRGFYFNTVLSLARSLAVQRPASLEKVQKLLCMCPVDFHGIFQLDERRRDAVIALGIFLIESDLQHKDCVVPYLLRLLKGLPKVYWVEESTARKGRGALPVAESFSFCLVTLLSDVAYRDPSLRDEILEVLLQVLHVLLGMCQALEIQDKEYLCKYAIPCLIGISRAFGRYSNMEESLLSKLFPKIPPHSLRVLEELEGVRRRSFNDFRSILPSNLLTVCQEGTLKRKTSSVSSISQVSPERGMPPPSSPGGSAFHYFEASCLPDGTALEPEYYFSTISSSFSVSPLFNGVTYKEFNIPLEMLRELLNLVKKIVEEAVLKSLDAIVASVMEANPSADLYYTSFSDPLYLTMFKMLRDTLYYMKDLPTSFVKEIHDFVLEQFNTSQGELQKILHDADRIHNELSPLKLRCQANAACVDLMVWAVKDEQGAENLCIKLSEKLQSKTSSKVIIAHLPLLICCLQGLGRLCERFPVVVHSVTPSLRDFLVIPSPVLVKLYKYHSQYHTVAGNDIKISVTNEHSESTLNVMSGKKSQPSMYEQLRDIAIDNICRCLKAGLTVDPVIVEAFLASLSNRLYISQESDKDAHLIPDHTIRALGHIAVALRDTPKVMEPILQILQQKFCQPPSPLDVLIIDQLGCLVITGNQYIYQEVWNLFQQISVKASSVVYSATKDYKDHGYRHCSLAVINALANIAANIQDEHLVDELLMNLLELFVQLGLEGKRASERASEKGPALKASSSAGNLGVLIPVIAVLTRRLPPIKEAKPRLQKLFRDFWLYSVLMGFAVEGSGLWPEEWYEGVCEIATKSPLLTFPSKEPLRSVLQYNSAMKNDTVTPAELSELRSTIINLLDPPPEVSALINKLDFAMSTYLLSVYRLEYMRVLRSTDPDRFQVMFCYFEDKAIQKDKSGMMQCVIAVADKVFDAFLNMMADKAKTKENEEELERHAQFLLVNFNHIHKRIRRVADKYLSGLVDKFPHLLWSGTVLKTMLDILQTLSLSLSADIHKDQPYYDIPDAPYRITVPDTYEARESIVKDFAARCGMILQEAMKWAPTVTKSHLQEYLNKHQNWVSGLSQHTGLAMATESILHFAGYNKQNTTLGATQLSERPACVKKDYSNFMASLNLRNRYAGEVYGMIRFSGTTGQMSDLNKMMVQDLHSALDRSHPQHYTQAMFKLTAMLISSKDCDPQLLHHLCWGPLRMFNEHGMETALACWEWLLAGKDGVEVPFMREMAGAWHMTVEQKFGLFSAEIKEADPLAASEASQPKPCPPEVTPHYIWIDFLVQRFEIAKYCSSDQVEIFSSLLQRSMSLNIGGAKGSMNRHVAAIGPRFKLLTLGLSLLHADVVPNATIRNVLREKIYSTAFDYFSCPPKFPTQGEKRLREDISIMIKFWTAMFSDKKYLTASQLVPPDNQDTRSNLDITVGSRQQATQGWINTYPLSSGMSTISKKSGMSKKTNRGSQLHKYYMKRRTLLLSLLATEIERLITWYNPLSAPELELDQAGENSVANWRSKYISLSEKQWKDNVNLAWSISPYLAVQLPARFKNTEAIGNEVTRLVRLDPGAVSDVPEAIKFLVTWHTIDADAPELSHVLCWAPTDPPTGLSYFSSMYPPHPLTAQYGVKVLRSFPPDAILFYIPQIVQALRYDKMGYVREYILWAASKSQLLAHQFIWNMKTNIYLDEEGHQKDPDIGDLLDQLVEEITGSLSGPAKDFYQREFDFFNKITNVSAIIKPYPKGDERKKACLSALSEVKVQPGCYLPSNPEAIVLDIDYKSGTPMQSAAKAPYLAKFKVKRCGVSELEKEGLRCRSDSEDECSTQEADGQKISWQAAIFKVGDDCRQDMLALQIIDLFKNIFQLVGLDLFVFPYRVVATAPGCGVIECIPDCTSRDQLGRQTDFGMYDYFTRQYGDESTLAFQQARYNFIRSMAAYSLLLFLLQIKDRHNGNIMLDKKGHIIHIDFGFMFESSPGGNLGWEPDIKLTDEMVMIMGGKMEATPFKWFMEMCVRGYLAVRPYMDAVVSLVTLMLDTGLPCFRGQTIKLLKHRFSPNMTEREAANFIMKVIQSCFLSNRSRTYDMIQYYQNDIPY
T1 sequence (Q8TCG2 whole entry, looked up): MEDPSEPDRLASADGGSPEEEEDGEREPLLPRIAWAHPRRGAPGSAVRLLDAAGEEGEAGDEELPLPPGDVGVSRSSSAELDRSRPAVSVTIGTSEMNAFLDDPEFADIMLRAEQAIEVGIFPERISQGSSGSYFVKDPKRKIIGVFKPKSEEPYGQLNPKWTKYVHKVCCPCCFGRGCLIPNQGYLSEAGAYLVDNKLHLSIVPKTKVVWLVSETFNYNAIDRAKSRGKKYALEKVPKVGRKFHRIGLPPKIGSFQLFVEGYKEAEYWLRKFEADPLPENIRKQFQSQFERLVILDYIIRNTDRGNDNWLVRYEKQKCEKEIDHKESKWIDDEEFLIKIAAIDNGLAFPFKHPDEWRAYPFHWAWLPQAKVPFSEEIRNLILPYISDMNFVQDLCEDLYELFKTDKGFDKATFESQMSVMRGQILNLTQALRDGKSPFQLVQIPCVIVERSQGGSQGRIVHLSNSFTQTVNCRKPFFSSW
T1 sequence (Q9BTU6 whole entry, looked up): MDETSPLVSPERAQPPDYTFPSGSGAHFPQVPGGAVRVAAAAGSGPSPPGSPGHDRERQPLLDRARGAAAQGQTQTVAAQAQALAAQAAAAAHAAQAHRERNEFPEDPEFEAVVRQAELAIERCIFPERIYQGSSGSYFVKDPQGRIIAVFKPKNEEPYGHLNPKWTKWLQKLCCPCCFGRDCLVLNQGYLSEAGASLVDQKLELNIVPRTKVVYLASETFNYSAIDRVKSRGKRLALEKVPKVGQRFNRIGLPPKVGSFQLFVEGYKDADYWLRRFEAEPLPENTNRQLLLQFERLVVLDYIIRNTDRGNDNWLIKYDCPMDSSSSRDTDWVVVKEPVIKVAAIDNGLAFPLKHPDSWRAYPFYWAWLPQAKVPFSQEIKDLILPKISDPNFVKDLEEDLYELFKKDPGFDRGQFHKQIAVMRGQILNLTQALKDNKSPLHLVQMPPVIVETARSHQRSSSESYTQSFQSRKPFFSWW
T1 sequence (Q9UBF8 whole entry, looked up): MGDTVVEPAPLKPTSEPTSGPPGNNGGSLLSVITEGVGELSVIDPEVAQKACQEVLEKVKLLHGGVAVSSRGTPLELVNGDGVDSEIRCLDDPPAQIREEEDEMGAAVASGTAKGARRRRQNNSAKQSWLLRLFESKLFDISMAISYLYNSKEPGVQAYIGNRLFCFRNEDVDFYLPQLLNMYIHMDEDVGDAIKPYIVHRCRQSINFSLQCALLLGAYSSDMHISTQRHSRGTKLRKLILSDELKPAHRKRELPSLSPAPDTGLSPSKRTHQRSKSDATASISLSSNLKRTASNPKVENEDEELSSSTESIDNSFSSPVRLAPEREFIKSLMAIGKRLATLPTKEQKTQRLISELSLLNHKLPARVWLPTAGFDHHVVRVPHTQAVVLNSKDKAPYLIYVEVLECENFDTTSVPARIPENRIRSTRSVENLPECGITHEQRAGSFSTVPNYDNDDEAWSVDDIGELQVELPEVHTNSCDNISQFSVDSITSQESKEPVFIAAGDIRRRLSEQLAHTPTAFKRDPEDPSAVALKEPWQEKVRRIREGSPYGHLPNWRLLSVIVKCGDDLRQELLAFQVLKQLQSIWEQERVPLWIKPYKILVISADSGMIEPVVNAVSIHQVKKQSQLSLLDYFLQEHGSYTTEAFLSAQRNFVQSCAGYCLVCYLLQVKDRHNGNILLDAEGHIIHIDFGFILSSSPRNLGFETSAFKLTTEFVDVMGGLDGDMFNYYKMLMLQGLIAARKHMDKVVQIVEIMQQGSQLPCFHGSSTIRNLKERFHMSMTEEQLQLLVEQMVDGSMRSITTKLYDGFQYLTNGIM
Outline: (§1)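 Enzyme was extracted with Triton X-100 from human erythrocyte membranes and purified about 90-fold. Substrate at 200 μM final was tested in mixed micelles with 0.3% Triton X-100, 100 μM [γ-32P]ATP, 15 mM MgCl2, 1 mM EGTA, 1 mM DTT, 0.1 M NaCl and 50 mM HEPES pH 7.4 at 30 °C. Reactions were stopped with acidified CHCl3/MeOH, and organic-phase 32P was counted. Rates were expressed relative to mammalian PI, triplicate, mean ± SE.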

[2] = biological target: T1, Phosphatidylinositol 4-kinase, PI4K (Homo sapiens); assay: Percent relative rate of phosphorylation was determined using human erythrocyte PI 4-kinase; type: functional; outline: as §1

| SMILES | Rate of formation [1] | Relative rate [2] |
| --- | --- | --- |
| CCCCCCCCCCCCCCCC(=O)OCC(COP(=O)(O)OC1C(O)C(O)C(O)C(O)C1O)OC(=O)CCCCCCCCCCCCCCC (stereo in doubt; 10b) | 23.5 pmol/min | 100% |
| CCCCCCCCCCCCCCCC(=O)OCC(COP(=O)(O)OC1C(O)C(O)C(O)C(O)C1O)OC(=O)CCCCCCCCCCCCCCC (stereo in doubt; 10c) | 1.01 pmol/min | 4.3% |
| CCCCCCCCCCCCCCCC(=O)OCC(COP(=O)(O)OC1C(O)C(O)C(O)C(O)C1O)OC(=O)CCCCCCCCCCCCCCC (stereo in doubt; 10d) | 0.76 pmol/min | 3.2% |

Continued, values first:

| Rate of formation [1] | Relative rate [2] | SMILES |
| --- | --- | --- |
| 23.5 pmol/min | 100% | CCCCC/C=C/C/C=C/C/C=C/C/C=C/CCCC(=O)OC(COC(=O)CCCCCCCCCCCCCCCCC)COP(=O)(O)OC1C(O)C(O)C(O)C(O)C1O (stereo not given) |
| 24.9 pmol/min | 106% | CCCCCCCCCCCCCCCC(=O)OCC(COP(=O)(O)OC1C(O)C(O)C(O)C(O)C1O)OC(=O)CCCCCCCCCCCCCCC (stereo in doubt; 10a) |
